Test results from ChEMBL document CHEMBL3272313, “3-Hydroxy-17-aralkylmorphinans as potential opiate receptor-site-directed alkylating agents” (J Med Chem, 1977).
Active and inactive are the calls of the source. The rule behind the calls is not given here.

Columns and labels:
Mus musculus [1] = assay: Analgesic activity in sc dosed Swiss-Webster mouse after 30 mins; format: functional; conditions: 0.5 h
Mus musculus [2] = assay: Analgesic activity in Swiss-Webster mouse assessed as time required for sustainance of activity at 100 mg/kg, sc; format: functional; conditions: route subcutaneous
Mus musculus [3] = assay: Inhibition of morphine sulfate-induced analgesic activity in Swiss-Webster mouse at 100 mg/kg, sc after 1 hr; format: functional, organism-based; design: dose 100 mg/kg
Procedure, shortened: (§1)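 Male Swiss-Webster mice, 20–25 g. Challenge was 10 mg/kg morphine sulfate in 8–10 mice, read by the modified D'Amour–Smith test. Where block was seen, morphine ED50 (95% limits) was found by Litchfield–Wilcoxon.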

Mus musculus [4] = organism: Mus musculus; assay: Narcotic agonist activity in morphine-dependent mouse assessed as suppression of abstinence; format: functional, organism-based
Procedure, shortened: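 Single-dose suppression test in morphine-dependent mice after withdrawal (method of Takemori et al.); compound given sc.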

Mus musculus [5] = assay: Analgesic activity in sc dosed Swiss-Webster mouse time of peak effect; format: functional
Mus musculus [6] = assay: Analgesic activity in Swiss-Webster mouse assessed as time required for sustainance of activity at 15 mg/kg, sc; format: functional; conditions: route subcutaneous
Mus musculus [7] = assay: Analgesic activity in Swiss-Webster mouse assessed as time required for sustainance of activity at 20 mg/kg, sc; format: functional; conditions: route subcutaneous
Mus musculus [8] = assay: Inhibition of morphine sulfate-induced analgesic activity in Swiss-Webster mouse at 100 mg/kg, sc after 2 hrs; format: functional, organism-based; design: dose 100 mg/kg; procedure, shortened: as §1
Mus musculus [9] = assay: Analgesic activity in Swiss-Webster mouse assessed as time required for sustainance of activity at 50 mg/kg, sc; format: functional; conditions: route subcutaneous
Mus musculus [10] = assay: Inhibition of morphine sulfate-induced analgesic activity in Swiss-Webster mouse at 50 mg/kg, sc after 2 hrs; format: functional, organism-based; design: dose 50 mg/kg; procedure, shortened: as §1
Mus musculus [11] = assay: Analgesic activity in Swiss-Webster mouse assessed as time required for sustainance of activity at 380 mg/kg, sc; format: functional; conditions: route subcutaneous
Mus musculus [12] = assay: Inhibition of morphine sulfate-induced analgesic activity in Swiss-Webster mouse at 380 mg/kg, sc after 5.5 hrs; format: functional, organism-based; design: dose 380 mg/kg; procedure, shortened: as §1
Mus musculus [13] = assay: Analgesic activity in Swiss-Webster mouse at 2 mg/kg, sc in presence of naloxone; format: functional, organism-based; design: dose 2 mg/kg
Procedure, shortened: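 Mice were pretreated with naloxone, then given blocker 2 mg/kg sc. After 2 h, when the naloxone effect had ended, morphine analgesia was tested in the same animals (modified D'Amour–Smith). Counts are responders per 10 mice.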

[14] = biological target: T1, Opioid receptors; mu/kappa/delta (Homo sapiens, UniProt P41145+P41143+P35372); assay: Displacement of [3H]naloxone from opiate receptor (unknown origin) after 10 mins
[15] = biological target: T1, Opioid receptors; mu/kappa/delta; assay: Displacement of [3H]naloxone from opiate receptor (unknown origin) after 10 mins in presence of NaCl
Procedure, shortened: (§2)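 [3H]naloxone 1.5×10^-9 M bound to a brain homogenate (Pert–Snyder method as modified by Pasternak, with a preincubation step), 10 min incubation. Run with and without 100 mM NaCl. Stereospecific binding was defined with 1×10^-6 M levallorphan. IC50 is the concentration giving 50% inhibition of stereospecific binding, and the ratio is IC50 with NaCl over IC50 without.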

[16] = biological target: T1, Opioid receptors; mu/kappa/delta; assay: Ratio of IC50 for opiate receptor (unknown origin) after 10 mins in presence of NaCl to IC50 for opiate receptor (unknown origin) after 10 mins; procedure, shortened: as §2
Mus musculus [17] = assay: Ratio of morphine ED50 to compound ED50 for sc dosed Swiss-Webster mouse; format: functional
Mus musculus [18] = assay: Analgesic activity in Swiss-Webster mouse assessed as time required for sustainance of activity at 2 mg/kg, sc; format: functional; conditions: route subcutaneous
Mus musculus [19] = assay: Inhibition of morphine sulfate-induced analgesic activity in Swiss-Webster mouse at 2 to 32 mg/kg, sc after 2 to 4 hrs; format: functional, organism-based
Procedure, shortened: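 Male Swiss-Webster mice received the maleimide blocker sc at 2, 8 or 32 mg/kg (40% propylene glycol). Morphine sulfate dose-response was run after reaction time returned to control (2, 3 or 4 h). Morphine ED50 and 95% limits were taken by Litchfield–Wilcoxon, and curve slopes were compared.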

Mus musculus [20] = assay: Analgesic activity in Swiss-Webster mouse assessed as time required for sustainance of activity at 80 mg/kg, sc; format: functional; conditions: route subcutaneous
Mus musculus [21] = assay: Inhibition of morphine sulfate-induced analgesic activity in Swiss-Webster mouse at 80 mg/kg, sc after 1 hr; format: functional, organism-based; design: dose 80 mg/kg; procedure, shortened: as §1
Mus musculus [22] = assay: Analgesic activity in Swiss-Webster mouse assessed as time required for sustainance of activity at 350 mg/kg, sc; format: functional; conditions: route subcutaneous
Mus musculus [23] = assay: Inhibition of morphine sulfate-induced analgesic activity in Swiss-Webster mouse at 350 mg/kg, sc after 2 hrs; format: functional, organism-based; design: dose 350 mg/kg; procedure, shortened: as §1

T1 sequence (P35372 whole entry, looked up): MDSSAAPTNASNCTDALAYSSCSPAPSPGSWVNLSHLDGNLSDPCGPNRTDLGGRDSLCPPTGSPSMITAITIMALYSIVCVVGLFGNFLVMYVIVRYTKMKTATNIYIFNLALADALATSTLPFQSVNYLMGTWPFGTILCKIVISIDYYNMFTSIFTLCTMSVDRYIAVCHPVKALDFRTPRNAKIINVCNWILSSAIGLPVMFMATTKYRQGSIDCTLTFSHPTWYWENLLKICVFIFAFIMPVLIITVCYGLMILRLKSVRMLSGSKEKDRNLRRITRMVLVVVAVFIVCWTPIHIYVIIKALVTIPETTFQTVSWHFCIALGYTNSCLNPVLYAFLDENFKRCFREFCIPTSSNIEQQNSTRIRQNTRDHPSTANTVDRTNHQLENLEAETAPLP
T1 sequence (P41143 whole entry, looked up): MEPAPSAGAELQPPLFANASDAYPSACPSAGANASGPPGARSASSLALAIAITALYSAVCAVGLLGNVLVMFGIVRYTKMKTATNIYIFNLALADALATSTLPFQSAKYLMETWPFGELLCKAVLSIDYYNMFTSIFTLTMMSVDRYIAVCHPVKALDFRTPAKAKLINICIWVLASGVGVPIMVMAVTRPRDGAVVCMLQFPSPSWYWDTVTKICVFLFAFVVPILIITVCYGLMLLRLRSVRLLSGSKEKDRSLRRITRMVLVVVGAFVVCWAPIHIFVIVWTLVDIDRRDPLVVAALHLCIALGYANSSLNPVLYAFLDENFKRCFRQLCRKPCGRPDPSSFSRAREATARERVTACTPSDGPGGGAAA
T1 sequence (P41145 whole entry, looked up): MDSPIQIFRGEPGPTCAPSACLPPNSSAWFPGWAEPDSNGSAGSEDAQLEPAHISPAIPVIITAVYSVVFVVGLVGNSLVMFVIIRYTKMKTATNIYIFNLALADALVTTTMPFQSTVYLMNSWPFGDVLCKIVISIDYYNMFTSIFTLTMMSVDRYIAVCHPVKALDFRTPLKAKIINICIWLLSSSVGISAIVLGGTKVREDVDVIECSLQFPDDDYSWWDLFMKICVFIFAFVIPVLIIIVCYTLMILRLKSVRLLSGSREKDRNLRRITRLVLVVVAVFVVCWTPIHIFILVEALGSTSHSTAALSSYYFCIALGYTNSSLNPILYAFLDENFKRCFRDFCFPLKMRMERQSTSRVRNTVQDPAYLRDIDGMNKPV

Compound | ED50 (Mus musculus [1]) | Time (Mus musculus [2]) | Time (Mus musculus [5]) | other results
O=C(CBr)Nc1cccc(CCCN2CC[C@]34CCCC[C@H]3[C@H]2Cc2ccc(O)cc24)c1 | > 100 mg/kg | 1 h |  | inhibition (Mus musculus [3]): Active
CCOC(=O)/C=C\C(=O)Nc1cccc(CCN2CC[C@]34CCCC[C@H]3[C@H]2Cc2ccc(O)cc24)c1 | 2.3 mg/kg |  | 60 min | inhibition (Mus musculus [4]): Active; Time (Mus musculus [6]): 3 h
O=C1C=CC(=O)N1c1cccc(CCN2CC[C@]34CCCC[C@H]3[C@H]2Cc2ccc(O)cc24)c1 | 11.4 mg/kg |  | 30 min | inhibition (Mus musculus [4]): Active; Time (Mus musculus [7]): 2 h
CC(=O)Oc1ccc2c(c1)[C@@]13CCCC[C@H]1[C@@H](C2)N(CCCc1cccc(N2C(=O)C=CC2=O)c1)CC3 | > 100 mg/kg | 2 h |  | inhibition (Mus musculus [8]): Active
CCOC(=O)/C=C/C(=O)Nc1ccccc1CCN1CC[C@]23CCCC[C@H]2[C@H]1Cc1ccc(O)cc13 | > 150 mg/kg |  |  | 
O=C1C=CC(=O)N1c1cccc(CCCN2CC[C@]34CCCC[C@H]3[C@H]2Cc2ccc(O)cc24)c1 | > 50 mg/kg |  |  | Time (Mus musculus [9]): 2 h; inhibition (Mus musculus [10]): Active
CCOC(=O)/C=C\C(=O)Nc1cccc(CCCN2CC[C@]34CCCC[C@H]3[C@H]2Cc2ccc(O)cc24)c1 | > 100 mg/kg |  |  | Time (Mus musculus [9]): 2 h; inhibition (Mus musculus [10]): Active
CCOC(=O)/C=C\C(=O)Nc1ccccc1CCCN1CC[C@]23CCCC[C@H]2[C@H]1Cc1ccc(O)cc13 | > 100 mg/kg | 2 h |  | inhibition (Mus musculus [8]): Active
CC(=O)Oc1ccc2c(c1)[C@@]13CCCC[C@H]1[C@@H](C2)N(CCc1ccccc1N1C(=O)C=CC1=O)CC3 | 11.7 mg/kg |  | 30 min | Time (Mus musculus [7]): 2 h
CCOC(=O)/C=C/C(=O)Nc1cccc(CCCN2CC[C@]34CCCC[C@H]3[C@H]2Cc2ccc(O)cc24)c1 | 76.5 mg/kg |  | 30 min | Time (Mus musculus [11]): 5.5 h; inhibition (Mus musculus [12]): Active
O=C(CBr)Nc1ccccc1CCCN1CC[C@]23CCCC[C@H]2[C@H]1Cc1ccc(O)cc13 | > 100 mg/kg | 1 h |  | inhibition (Mus musculus [3]): Active
O=C1C=CC(=O)N1c1ccc(CCN2CC[C@]34CCCC[C@H]3[C@H]2Cc2ccc(O)cc24)cc1 | 1.1 mg/kg |  | 30 min | Activity (Mus musculus [13]): inactive; inhibition (Mus musculus [4]): Active; IC50 [14]: 5.3 nM; IC50 [15]: 5.7 ×10⁻⁸ M; Ratio IC50 [16]: > 10; Ratio ED50 (Mus musculus [17]): 4; Time (Mus musculus [18]): 2 h; inhibition (Mus musculus [19]): Active
O=C1C=CC(=O)N1c1ccccc1CCN1CC[C@]23CCCC[C@H]2[C@H]1Cc1ccc(O)cc13 | > 100 mg/kg |  |  | Time (Mus musculus [20]): 1 h; inhibition (Mus musculus [21]): Active
CCOC(=O)CCC(=O)Nc1ccccc1CCCN1CC[C@]23CCCC[C@H]2[C@H]1Cc1ccc(O)cc13 | > 100 mg/kg | 2 h |  | inhibition (Mus musculus [8]): Active
CCOC(=O)CCC(=O)Nc1cccc(CCCN2CC[C@]34CCCC[C@H]3[C@H]2Cc2ccc(O)cc24)c1 | 77.9 mg/kg | 1 h | 30 min | inhibition (Mus musculus [3]): Active
CCOC(=O)/C=C/C(=O)Nc1ccccc1CCCN1CC[C@]23CCCC[C@H]2[C@H]1Cc1ccc(O)cc13 | 84 mg/kg |  | 15 min | Time (Mus musculus [22]): 2 h; inhibition (Mus musculus [23]): Active
